Experimental data reported in ChEMBL document CHEMBL3616394 (Eur J Med Chem, 2015).
The source made the active and inactive calls. The rule behind the calls is not given here.

Experiments:
[1] = biological target: T1, Neuronal acetylcholine receptor; alpha4/beta2 (Rattus norvegicus, UniProt P09483+P12390); test: Displacement of [3H]epibatidine from rat alpha4beta2 nAChR expressed in HEK293 cells after 4 hr by scintillation counting assay
[2] = biological target: T1, Neuronal acetylcholine receptor; alpha4/beta2; test: Displacement of [3H]epibatidine from rat alpha4beta2 nAChR expressed in HEK293 cells after 4 hrs by scintillation counting assay; type: cell-based
[3] = biological target: Neuronal acetylcholine receptor; alpha4/beta4 (Rattus norvegicus, UniProt P09483+P12392); test: Displacement of [3H]epibatidine from rat alpha4beta4 nACHR expressed in HEK293 cells after 4 hrs by scintillation counting assay; type: cell-based; details: for pKi: hek293
Sequence of Neuronal acetylcholine receptor; alpha4/beta4 (P09483 whole entry): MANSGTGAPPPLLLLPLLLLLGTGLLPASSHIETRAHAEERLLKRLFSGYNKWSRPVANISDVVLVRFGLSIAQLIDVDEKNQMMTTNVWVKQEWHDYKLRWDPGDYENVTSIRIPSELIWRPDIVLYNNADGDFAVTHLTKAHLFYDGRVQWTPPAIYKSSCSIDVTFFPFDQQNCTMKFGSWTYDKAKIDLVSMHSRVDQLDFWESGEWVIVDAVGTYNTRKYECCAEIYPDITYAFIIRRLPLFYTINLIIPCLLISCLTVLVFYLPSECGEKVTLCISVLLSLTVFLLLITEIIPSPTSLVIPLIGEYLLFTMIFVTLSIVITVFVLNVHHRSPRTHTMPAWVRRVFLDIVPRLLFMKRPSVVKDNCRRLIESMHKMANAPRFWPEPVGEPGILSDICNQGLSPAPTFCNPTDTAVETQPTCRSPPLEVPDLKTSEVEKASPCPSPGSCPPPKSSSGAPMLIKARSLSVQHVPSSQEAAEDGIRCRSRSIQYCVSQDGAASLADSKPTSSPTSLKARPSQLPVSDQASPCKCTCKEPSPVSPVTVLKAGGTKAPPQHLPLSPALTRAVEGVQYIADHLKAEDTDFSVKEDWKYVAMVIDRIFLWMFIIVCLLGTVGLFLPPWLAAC
Sequence of Neuronal acetylcholine receptor; alpha4/beta4 (P12392 whole entry): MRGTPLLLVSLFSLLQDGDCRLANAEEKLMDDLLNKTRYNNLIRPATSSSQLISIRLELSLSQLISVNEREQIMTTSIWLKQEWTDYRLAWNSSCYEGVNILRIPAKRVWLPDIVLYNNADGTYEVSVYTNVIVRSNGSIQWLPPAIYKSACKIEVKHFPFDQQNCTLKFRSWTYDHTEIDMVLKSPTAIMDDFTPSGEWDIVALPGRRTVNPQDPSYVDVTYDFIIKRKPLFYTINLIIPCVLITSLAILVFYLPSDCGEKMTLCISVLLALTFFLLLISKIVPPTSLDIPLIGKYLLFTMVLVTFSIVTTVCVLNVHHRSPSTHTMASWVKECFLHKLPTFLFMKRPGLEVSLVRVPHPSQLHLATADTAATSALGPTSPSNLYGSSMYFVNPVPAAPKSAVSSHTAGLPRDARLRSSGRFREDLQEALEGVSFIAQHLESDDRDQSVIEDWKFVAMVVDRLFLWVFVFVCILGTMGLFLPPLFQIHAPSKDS

[4] = biological target: Neuronal acetylcholine receptor; alpha3/beta4 (Rattus norvegicus, UniProt P04757+P12392); test: Displacement of [3H]epibatidine from rat alpha3beta4 nACHR expressed in HEK293 cells after 4 hrs by scintillation counting assay; type: cell-based; details: for pKi: hek293
Sequence of Neuronal acetylcholine receptor; alpha3/beta4 (P04757 whole entry): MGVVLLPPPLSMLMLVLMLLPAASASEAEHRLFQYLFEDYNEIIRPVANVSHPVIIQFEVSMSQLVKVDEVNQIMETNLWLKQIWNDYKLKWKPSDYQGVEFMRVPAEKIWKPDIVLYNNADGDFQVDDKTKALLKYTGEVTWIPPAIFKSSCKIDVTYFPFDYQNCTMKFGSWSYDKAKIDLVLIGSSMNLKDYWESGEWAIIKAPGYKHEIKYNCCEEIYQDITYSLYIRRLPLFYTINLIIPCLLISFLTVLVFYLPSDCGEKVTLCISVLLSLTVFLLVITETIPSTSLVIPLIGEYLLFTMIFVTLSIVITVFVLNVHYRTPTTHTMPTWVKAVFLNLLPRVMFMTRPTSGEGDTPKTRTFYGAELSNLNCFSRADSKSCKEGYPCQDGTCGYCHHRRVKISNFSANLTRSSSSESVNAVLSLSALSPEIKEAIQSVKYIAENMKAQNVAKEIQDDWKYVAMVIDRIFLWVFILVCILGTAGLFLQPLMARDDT
Sequence of Neuronal acetylcholine receptor; alpha3/beta4 (P12392 whole entry): as the sequence (P12392 whole entry) above

[5] = biological target: T2, Neuronal acetylcholine receptor subunit alpha-4/beta-2 (Mus musculus) (UniProt Q9ERK7+O70174); test: Agonist activity at recombinant mouse alpha4beta2 nAChR expressed in HEK293 cells at >=100 uM after 30 min by FLIPR potential blue assay; type: cell-based
T2 sequence (O70174 31-629 partner limits assumed): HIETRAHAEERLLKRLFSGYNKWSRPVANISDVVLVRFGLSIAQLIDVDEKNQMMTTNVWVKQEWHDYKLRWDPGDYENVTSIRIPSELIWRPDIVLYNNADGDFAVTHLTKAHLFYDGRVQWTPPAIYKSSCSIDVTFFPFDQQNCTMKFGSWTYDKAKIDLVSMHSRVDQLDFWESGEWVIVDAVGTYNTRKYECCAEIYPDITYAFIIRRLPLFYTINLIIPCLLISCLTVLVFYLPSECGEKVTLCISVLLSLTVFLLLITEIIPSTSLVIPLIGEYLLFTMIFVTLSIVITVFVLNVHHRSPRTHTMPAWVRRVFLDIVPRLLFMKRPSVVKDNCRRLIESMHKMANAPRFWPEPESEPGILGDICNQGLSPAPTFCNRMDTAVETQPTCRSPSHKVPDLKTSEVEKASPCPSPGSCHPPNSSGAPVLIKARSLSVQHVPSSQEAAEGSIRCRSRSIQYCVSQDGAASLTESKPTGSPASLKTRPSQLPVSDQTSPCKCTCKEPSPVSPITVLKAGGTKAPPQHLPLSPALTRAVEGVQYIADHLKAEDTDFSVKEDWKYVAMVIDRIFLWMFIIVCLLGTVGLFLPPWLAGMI
T2 sequence (Q9ERK7 26-501 limits assumed): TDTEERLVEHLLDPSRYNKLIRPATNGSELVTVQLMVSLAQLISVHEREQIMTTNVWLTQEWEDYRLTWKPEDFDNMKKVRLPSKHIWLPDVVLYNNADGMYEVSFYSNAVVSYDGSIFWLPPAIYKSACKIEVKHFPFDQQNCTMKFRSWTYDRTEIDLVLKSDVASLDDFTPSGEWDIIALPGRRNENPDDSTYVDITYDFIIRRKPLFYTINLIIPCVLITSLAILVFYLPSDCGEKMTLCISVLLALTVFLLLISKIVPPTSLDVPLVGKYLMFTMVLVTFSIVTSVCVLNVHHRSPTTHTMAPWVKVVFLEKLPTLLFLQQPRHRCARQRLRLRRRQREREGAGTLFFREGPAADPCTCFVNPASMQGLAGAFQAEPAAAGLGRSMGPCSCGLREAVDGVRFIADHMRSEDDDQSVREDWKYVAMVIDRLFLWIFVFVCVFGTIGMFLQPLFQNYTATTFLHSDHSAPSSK
Method in brief: (§1)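 FLIPR membrane potential (FMP) dye assay on α4β2-HEK293T cells. Cells were washed in Krebs buffer (pH 7.4) and loaded with dye (0.5 mg/ml) for 30 min at 37 °C. Emission at 565 nm with excitation at 525 nm was read 20 s before and 70 s after ligand addition. Response was the ΔFU between maximal levels. Duplicate wells, at least three experiments.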

[6] = biological target: T3, Neuronal acetylcholine receptor; alpha3/beta4 (Rattus norvegicus) (UniProt P04757+P12392); test: Agonist activity at recombinant rat alpha3beta4 nAChR expressed in HEK293 cells at 300 uM after 30 min by FLIPR potential blue assay; type: cell-based
Method in brief: (§2)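 Stable rat α3β4 HEK293 cells were loaded with FMP dye (0.5 mg/ml) in Krebs-HEPES buffer, pH 7.4, for 30 min at 37 °C. For antagonist runs, the test compound was included in the dye buffer and EC70-EC80 ACh was then added. Fluorescence was read at ex 525/em 565 nm, 20 s before and 70 s after ligand addition, and ΔFU taken. Runs were done in duplicate, at least three times.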

[7] = biological target: T2, Neuronal acetylcholine receptor subunit alpha-4/beta-2 (Mus musculus); test: Agonist activity at recombinant mouse alpha4beta2 nAChR expressed in HEK293 cells at >=30 uM after 30 min by FLIPR potential blue assay; type: cell-based
Method in brief: as §1

[8] = biological target: Neuronal acetylcholine receptor subunit alpha-4/beta-2 (Mus musculus, UniProt O70174+Q9ERK7); test: Antagonist activity at recombinant mouse alpha4beta2 nAChR expressed in HEK293 cells assessed as inhibition of acetylcholine-induced effect after 30 min by FLIPR potential blue assay; type: cell-based
Sequence of Neuronal acetylcholine receptor subunit alpha-4/beta-2 (Q9ERK7 whole entry): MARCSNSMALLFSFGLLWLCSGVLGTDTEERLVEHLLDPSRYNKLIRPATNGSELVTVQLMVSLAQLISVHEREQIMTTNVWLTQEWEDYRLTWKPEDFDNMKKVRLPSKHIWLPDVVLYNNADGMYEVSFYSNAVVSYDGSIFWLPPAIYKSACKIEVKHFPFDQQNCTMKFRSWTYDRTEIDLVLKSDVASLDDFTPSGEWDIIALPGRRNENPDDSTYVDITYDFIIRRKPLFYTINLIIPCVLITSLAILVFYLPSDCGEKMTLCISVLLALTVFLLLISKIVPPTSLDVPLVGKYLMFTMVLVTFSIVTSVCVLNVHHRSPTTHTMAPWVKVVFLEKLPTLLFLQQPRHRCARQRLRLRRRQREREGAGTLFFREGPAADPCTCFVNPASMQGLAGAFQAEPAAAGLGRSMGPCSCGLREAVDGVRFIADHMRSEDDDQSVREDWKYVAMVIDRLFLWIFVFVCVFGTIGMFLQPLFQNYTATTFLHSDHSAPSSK
Sequence of Neuronal acetylcholine receptor subunit alpha-4/beta-2 (O70174 whole entry): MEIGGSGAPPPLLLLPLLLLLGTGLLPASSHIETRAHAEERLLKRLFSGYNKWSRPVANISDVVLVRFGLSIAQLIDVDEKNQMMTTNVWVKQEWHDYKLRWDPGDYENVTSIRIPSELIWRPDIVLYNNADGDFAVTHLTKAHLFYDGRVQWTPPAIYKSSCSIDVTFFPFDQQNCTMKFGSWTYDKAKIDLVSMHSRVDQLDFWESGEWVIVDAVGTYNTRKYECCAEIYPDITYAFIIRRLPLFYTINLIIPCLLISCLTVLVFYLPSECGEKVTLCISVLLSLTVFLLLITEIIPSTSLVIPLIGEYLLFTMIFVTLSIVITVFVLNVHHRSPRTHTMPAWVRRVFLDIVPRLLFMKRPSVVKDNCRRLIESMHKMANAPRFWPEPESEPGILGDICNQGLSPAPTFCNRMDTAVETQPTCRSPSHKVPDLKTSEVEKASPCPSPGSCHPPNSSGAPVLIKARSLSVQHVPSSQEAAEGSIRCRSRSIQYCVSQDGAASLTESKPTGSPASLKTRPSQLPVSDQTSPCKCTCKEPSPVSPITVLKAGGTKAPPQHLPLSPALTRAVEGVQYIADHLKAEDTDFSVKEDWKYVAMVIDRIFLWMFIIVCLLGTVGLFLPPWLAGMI
Method in brief: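 FMP dye assay on α4β2-HEK293T cells. Antagonist was dissolved in the dye-loading Krebs buffer (pH 7.4) and preincubated 30 min at 37 °C. EC70–EC80 ACh was then added as final agonist. 565 nm emission was read before and after addition, and inhibition curves were built from ΔFU at eight concentrations. IC50 fitted; duplicate, at least three experiments.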

[9] = biological target: T3, Neuronal acetylcholine receptor; alpha3/beta4 (Rattus norvegicus); test: Antagonist activity at recombinant rat alpha3beta4 nAChR expressed in HEK293 cells assessed as inhibition of acetylcholine-induced effect at >=100 uM after 30 min by FLIPR potential blue assay; type: cell-based
Method in brief: as §2

[10] = Binding affinity to Aplysia californica AChBP after 300 seconds by SPR biosensor analysis
[11] = biological target: T2, Neuronal acetylcholine receptor subunit alpha-4/beta-2 (Mus musculus); test: Agonist activity at recombinant mouse alpha4beta2 nAChR expressed in HEK293 cells at 300 uM after 30 min by FLIPR potential blue assay; type: cell-based
Method in brief: as §1

[12] = biological target: T1, Neuronal acetylcholine receptor; alpha4/beta2; test: Agonist activity at rat (alpha4)2(beta2)3 nAChR expressed in Xenopus oocyte by two electrode voltage-clamp electrophysiology assay
Method in brief: (§3)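 Xenopus laevis oocytes were injected with about 25 ng total cRNA for rat α4 and β2. The α4:β2 ratio was 1:4 for (α4)2(β2)3 and 10:1 for (α4)3(β2)2. Oocytes were kept at 15-18 °C and recorded 2-5 days later, clamped at -60 mV. Peak currents were taken across 10 nM-10 mM agonist, with 10 min washes between applications. Currents were normalised on the same oocyte to ACh, 300 µM at (α4)2(β2)3 and 1 mM at (α4)3(β2)2.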

[13] = biological target: T1, Neuronal acetylcholine receptor; alpha4/beta2; test: Agonist activity at rat (alpha4)3(beta2)2 nAChR expressed in Xenopus oocyte by two electrode voltage-clamp electrophysiology assay
Method in brief: as §3

[14] = biological target: Neuronal acetylcholine receptor; alpha4/beta2 (Rattus norvegicus) (UniProt P09483+P12390); test: Agonist activity at rat (alpha4)3(beta2)2 nAChR expressed in Xenopus oocyte by two electrode voltage-clamp electrophysiology assay relative to acetylcholine
Method in brief: as §3

T1 sequence (P09483 whole entry): as the sequence (P09483 whole entry) above
T1 sequence (P12390 whole entry): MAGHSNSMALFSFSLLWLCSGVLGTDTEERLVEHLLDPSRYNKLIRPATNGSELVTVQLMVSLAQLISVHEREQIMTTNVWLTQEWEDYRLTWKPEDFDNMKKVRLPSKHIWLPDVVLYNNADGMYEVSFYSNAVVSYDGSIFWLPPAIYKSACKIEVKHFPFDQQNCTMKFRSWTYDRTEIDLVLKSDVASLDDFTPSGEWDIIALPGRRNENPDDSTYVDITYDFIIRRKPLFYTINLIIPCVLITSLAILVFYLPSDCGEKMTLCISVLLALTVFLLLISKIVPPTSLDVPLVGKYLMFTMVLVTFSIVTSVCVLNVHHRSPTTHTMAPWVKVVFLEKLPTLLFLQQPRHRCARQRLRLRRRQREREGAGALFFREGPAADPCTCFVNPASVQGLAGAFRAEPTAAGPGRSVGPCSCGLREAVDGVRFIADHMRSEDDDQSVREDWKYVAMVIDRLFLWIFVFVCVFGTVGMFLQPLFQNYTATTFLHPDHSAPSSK

| SMILES | Ki [2] [µM] | Ki [3] [µM] | Ki ([4]; read-out: Ki) [µM] | also measured |
| --- | --- | --- | --- | --- |
| c1cncc(N2CCCNCC2)c1 |  |  |  | Ki [1]: 0.00072 µM |
| CN(C)C(=O)OCCC(CCCc1ccccc1)N(C)C (stereo not drawn) | 1.9 | 4.9 | 13 | Activity [5]: Active; Activity [6]: Active |
| CN(C)C(=O)OCCC(CCCCc1ccccc1)N(C)C (stereo not drawn) | 1.1 | 4.4 | 11 | Activity [5]: Active; Activity [6]: Active |
| CNC(=O)OCCC(CCCc1ccccc1)N(C)C (stereo not drawn) | 11 | 30 | 100 | Activity [5]: Active; Activity [6]: Active |
| CN(C)C(CCCCc1ccccc1)CCOc1nccn1C (stereo not drawn) | 0.76 | 3.7 | 8.3 | Activity [7]: Active |
| CNC(=O)OCCC(CCC(O)c1ccccc1)N(C)C (stereo not drawn) | 100 | 100 | > 300 | Ki ([4]; read-out: pKi (converted)): > 316 µM |
| C(=C\N1CCCN(c2cccnc2)CC1)/c1ccccc1 | 0.099 | 1.6 | 2.9 | IC50 [8]: 1.1 µM; inhibition [9]: inactive |
| c1ccc(CCCN2CCN(c3cccnc3)CC2)cc1 | 0.49 | 3.5 | 20 | Activity [5]: Active; Activity [6]: Active |
| CN1[C@@H](CC(=O)c2ccccc2)CCC[C@H]1C[C@H](O)c1ccccc1 [LOBELINE] |  |  |  | Kd [10]: 0.013 µM; pKd [10]: 7.9 |
| c1ccc(CCN2CCN(c3cccnc3)CC2)cc1 | 0.56 | 8.9 | 8.2 | Activity [11]: Active; Activity [6]: Active |
| c1ccc(CCCN2CCCN(c3cccnc3)CC2)cc1 | 0.082 | 3.8 | 3.8 | Kd [10]: > 1 µM; pKd [10]: < 6 |
| CNC(=O)OCCC(CCCCCc1ccccc1)N(C)C (stereo not drawn) | 2.7 | 4.5 | 50 |  |
| CN(C)C(=O)OCCC(COc1ccc(F)cc1)N(C)C (stereo not drawn) | 500 | 100 | 300 |  |
| c1ccc(CN2CCN(c3cccnc3)CC2)cc1 | 9.6 | 100 | > 300 | Ki ([4]; read-out: pKi (converted)): > 316 µM |
| c1ccc(CCN2CCCN(c3cccnc3)CC2)cc1 | 0.11 | 2.4 | 3.4 |  |
| c1ccc(CN2CCCN(c3cccnc3)CC2)cc1 | 0.104 | 3.4 | 2.6 | EC50 [12]: 1.8 µM; EC50 [13]: 7.9 µM; Kd [10]: > 1 µM; pKd [10]: < 6; Rmax [14]: 6 |
| CC(CCOC(=O)N(C)C)N(C)CC(O)Cc1ccccc1 (stereo not drawn) | 500 | 100 | > 1000 | pKi [4]: < 3 |
| Brc1ccc(N2CCCN(CCCc3ccccc3)CC2)cn1 | 0.82 | 1.5 | 2.2 |  |
| CNC(=O)OCCC(C)N(C)CCc1ccccc1 (stereo not drawn) | 30 | 300 | 300 |  |
| CC(CCOC(=O)N(C)C)N(C)CCCc1ccccc1 (stereo not drawn) | 300 | > 1000 | > 1000 | pKi [3]: < 3; pKi [4]: < 3 |
| Brc1cccc(CCN2CCCN(c3cccnc3)CC2)c1 | 0.13 | 1.9 | 0.78 |  |
| CNC(=O)OCCC(C)N(C)CC(O)c1ccccc1 (stereo not drawn) | 300 | 300 | 1000 |  |
| CNC(=O)OCCC(C)N(C)Cc1ccccc1 (stereo not drawn) | 300 | 300 | 300 |  |
| CN(C)C(=O)OCCC(CCC(O)c1ccccc1)N(C)C (stereo not drawn) | 30 | 6.7 | 5.9 | Ki ([4]; read-out: pKi (converted)): 6.03 µM |
| CNC(=O)OCCC(CCCCc1ccccc1)N(C)C (stereo not drawn) | 3.6 | 30 | 100 | Activity [5]: Active; Activity [6]: Active |
| CN(C)C(=O)OCCC(COc1ccccn1)N(C)C (stereo not drawn) | 100 | 300 | 300 |  |
| CNC(=O)OCCC(C)N(C)CCCc1ccccc1 (stereo not drawn) | 50 | > 1000 | > 1000 | pKi [3]: < 3; pKi [4]: < 3 |
